Laboratory results published in ChEMBL document CHEMBL1123812, “Pyrroloisoquinoline antidepressants. 2. In-depth exploration of structure-activity relationships” (J Med Chem, 1987).

Tests used:
Mus musculus [1] = species: Mus musculus; experiment: Gross behavioral effects ascertained in mice; W indicates weak stimulant or depressant activity of little significance.; format: functional, organism-based
Method in brief: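 Male Swiss Webster mice, 18–24 g, three per dose, given ip doses of 1, 3, 10, 30, 100 and 300 mg/kg. Observed for gross behavior and held for 4 days. Scored as weak (W), stimulant (S), depressant (D) or convulsant (C).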

Mus musculus [2] = species: Mus musculus; experiment: Antagonism of tetrabenazine (TBZ)-induced depression measured in mice by motor activity; format: functional; conditions: Mus musculus; read-out: ED50
Method in brief: (§1)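 Nonfasted male Swiss Webster mice, 18–24 g, ten per dose level and in saline controls. Test compound given ip 30 min before tetrabenazine 32 mg/kg ip; dose expressed as free base. Motor activity and ptosis scored. Control response ≤90% corrected by Abbott's formula.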

Mus musculus [3] = species: Mus musculus; experiment: Antagonism of tetrabenazine (TBZ)-induced depression in mice measured for ptosis; format: functional; conditions: Mus musculus; read-out: ED50; method in brief: as §1
[4] = target: Sodium-dependent dopamine transporter (Rattus norvegicus, UniProt P23977); experiment: Inhibition of the uptake of tritiated dopamine (DA) in rat synaptosomes; format: subcellular, Brain
Chain of Sodium-dependent dopamine transporter (P23977 whole entry): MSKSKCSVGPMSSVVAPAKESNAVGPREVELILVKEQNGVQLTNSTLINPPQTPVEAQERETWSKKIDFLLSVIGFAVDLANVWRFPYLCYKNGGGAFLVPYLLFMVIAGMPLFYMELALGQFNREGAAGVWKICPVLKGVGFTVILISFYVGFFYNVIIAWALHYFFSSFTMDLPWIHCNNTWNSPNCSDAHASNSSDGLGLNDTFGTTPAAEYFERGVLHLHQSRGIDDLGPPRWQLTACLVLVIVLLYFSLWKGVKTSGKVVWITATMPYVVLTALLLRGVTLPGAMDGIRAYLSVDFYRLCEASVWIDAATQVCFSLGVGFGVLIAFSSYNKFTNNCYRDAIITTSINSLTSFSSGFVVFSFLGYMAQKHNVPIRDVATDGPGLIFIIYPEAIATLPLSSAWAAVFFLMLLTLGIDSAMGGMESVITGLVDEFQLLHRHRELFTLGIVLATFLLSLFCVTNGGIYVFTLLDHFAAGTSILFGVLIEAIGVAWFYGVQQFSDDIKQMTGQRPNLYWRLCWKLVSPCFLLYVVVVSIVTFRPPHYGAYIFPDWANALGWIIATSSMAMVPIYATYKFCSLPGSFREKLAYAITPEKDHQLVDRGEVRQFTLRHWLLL

[5] = target: Norepinephrine transporter (Rattus norvegicus, UniProt Q9WTR4); experiment: Inhibition of uptake of tritiated norepinephrine (NE) in rat synaptosomes; format: subcellular, Brain
Chain of Norepinephrine transporter (Q9WTR4 whole entry): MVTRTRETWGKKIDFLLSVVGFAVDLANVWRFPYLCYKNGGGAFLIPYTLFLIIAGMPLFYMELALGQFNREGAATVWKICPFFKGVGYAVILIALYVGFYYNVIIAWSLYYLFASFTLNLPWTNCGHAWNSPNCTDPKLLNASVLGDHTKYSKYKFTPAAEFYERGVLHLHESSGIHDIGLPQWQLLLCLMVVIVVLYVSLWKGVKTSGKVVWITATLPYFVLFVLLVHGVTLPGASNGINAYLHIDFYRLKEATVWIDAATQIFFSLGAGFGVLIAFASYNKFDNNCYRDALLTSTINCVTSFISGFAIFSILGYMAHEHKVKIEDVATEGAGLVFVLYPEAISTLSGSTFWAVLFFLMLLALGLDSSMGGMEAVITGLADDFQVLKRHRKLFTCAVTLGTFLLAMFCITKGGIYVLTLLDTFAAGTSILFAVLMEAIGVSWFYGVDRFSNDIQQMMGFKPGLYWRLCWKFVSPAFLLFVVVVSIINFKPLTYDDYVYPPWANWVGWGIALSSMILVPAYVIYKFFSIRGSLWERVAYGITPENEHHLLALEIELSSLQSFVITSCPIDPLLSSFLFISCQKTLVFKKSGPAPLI

[6] = target: D(2) dopamine receptor (Rattus norvegicus) (UniProt P61169); experiment: Binding affinity towards dopamine receptor D2 at 1.0 uM concentration
Chain of D(2) dopamine receptor (Rattus norvegicus) (P61169 whole entry): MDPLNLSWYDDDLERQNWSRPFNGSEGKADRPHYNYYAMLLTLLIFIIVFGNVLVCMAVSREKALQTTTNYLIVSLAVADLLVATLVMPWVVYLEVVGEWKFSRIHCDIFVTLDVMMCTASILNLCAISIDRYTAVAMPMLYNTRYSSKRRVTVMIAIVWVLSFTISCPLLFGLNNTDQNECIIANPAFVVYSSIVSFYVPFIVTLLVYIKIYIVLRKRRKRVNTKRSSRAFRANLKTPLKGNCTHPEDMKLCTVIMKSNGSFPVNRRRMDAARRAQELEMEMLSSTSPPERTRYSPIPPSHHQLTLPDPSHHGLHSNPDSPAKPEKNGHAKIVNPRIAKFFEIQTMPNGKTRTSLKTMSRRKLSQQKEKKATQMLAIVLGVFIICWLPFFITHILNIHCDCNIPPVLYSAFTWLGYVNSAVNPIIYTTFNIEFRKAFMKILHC
Method in brief: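 Rat brain crude synaptic membranes in 20 mM NaHEPES pH 7.5. Ligands: α1 cortex […] 0.4 nM, nonspecific with (-)-NE 100 μM, 30 min at 25 °C. […] D2 striatum [3H]spiperone 0.05 nM with (+)-butaclamol 1 μM, 45 min at 37 °C. S1 cortex [3H]5-HT 1 nM plus glutathione and MgCl2, with 5-HT 10 μM, 20 min at 37 °C. […] Samples filtered on GF/B and counted.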

[7] = target: Sodium-dependent serotonin transporter (Rattus norvegicus) (UniProt P31652); experiment: Ability to inhibit the uptake of [3H]- serotonin(5-HT) 0.1 uM concentration at rat brain synaptosomes; format: functional, subcellular
Chain of Sodium-dependent serotonin transporter (Rattus norvegicus) (P31652 whole entry): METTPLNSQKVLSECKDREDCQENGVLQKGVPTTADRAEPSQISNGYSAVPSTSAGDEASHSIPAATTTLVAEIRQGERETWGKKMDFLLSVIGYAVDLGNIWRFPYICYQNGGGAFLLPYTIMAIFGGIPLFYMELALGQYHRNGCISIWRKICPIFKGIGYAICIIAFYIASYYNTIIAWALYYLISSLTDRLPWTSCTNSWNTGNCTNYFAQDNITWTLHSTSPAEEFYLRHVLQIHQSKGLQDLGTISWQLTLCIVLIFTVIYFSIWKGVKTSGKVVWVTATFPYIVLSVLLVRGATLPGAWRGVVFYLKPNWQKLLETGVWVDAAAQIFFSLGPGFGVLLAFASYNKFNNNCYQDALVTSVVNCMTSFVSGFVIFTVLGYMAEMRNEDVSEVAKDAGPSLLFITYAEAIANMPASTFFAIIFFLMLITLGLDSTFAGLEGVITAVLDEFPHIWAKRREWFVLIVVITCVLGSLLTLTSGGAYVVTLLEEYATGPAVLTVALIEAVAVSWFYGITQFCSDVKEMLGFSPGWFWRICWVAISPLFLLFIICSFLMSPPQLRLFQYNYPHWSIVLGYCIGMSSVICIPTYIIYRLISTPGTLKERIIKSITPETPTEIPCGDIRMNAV
Method in brief: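 Male Wistar rat brain synaptosomes (P2 fraction): hypothalamus for NE, striatum for DA, cerebral cortex for 5-HT. Buffer is Tris- or HEPES-buffered salt medium with glucose, ascorbate and nialamide, pH 7.4 at 37 °C. Preincubated 10 min at 37 °C with compound. Uptake started with [3H]NE 100–300 nM, [3H]DA 50–300 nM or [3H]5-HT 100–200 nM, incubated 3 min (DA) or 6–10 min (NE, 5-HT). Blanks held on ice. Filtered, counted by scintillation.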

| Compound | behavior (Mus musculus [1]) | ED50 (Mus musculus [2]) [mg/kg] | ED50 (Mus musculus [3]) [mg/kg] | Ki [4] [nM] | Ki [5] [nM] | inhibition [6] [%] | inhibition [7] [%] |
| --- | --- | --- | --- | --- | --- | --- | --- |
| CCCCc1ccc([C@@H]2CN3CCC[C@@H]3c3ccccc32)cc1 | Weak | > 60 | 9.1 | 230 | 29.9 | – | – |
| Br.Oc1ccc([C@@H]2CN3CCC[C@H]3c3ccccc32)cc1O | Partial stimulant | > 30 | 1.8 | 32.6 | 22.3 | 6 | – |
| CSc1ccc([C@@H]2CN3CCC[C@@H]3c3ccccc32)cc1 (stereo in doubt; (-)-48b) | – | – | – | – | – | 5 | – |
| Br.CS(=O)(=O)c1ccc([C@@H]2CN3CCC[C@H]3c3ccccc32)cc1 | Weak | > 30 | 17.7 | – | – | – | – |
| Br.Clc1ccc2c(c1)[C@H]1CCCN1C[C@H]2c1ccccc1 | – | ~0.3 | ~0.5 | 2.5 | 0.62 | – | – |
| CN1Cc2c(N)cccc2C(c2ccccc2)C1 (stereo not drawn) [NOMIFENSINE] | Partial stimulant | 0.18 | 0.11 | – | – | – | – |
| Clc1ccc([C@@H]2CN3CCC[C@@H]3c3ccccc32)c(Cl)c1 | – | ~2 | ~1 | – | – | – | – |
| O=C(Nc1ccccc1)Nc1ccc([C@@H]2CN3CCC[C@@H]3c3ccccc32)cc1 | – | – | – | 24.5 | 117 | – | – |
| Clc1ccc([C@@H]2CN3CCC[C@H]3c3cc(Cl)ccc32)cc1 | Weak | > 100 | ~37 | 65.1 | 33.8 | – | – |
| C[C@@]12CCCN1C[C@H](c1ccc(Cl)cc1)c1ccccc12 | Weak | 6.8 | 1.5 | 7.6 | 3.8 | – | – |
| FC(F)(F)c1cccc([C@@H]2CN3CCC[C@@H]3c3ccccc32)c1 (stereo in doubt; (+)-37b) | – | – | – | 25.7 | 1.5 | – | – |
| Clc1ccc([C@@H]2CN3CCC[C@H]3c3ccccc32)cc1 | Weak | 8.1 | 5.4 | – | – | – | – |
| Br.Oc1ccccc1[C@@H]1CN2CCC[C@@H]2c2ccccc21 | Weak | > 3 | ~2 | 360 | 8.8 | – | – |
| Br.O=[N+]([O-])c1ccc([C@@H]2CN3CCC[C@@H]3c3ccccc32)cc1 | Weak | 0.17 | 0.08 | 94.2 | 3.4 | – | – |
| NC(=O)c1ccc([C@@H]2CN3CCC[C@@H]3c3ccccc32)cc1 | – | – | – | 84.5 | 90.2 | – | – |
| FC(F)(F)c1ccc([C@@H]2CN3CCC[C@@H]3c3ccccc32)cc1 | – | > 3 | ~2 | 128 | 10.6 | – | – |
| Br.Cn1ccc2c1[C@@H](c1ccccc1)CN1CCC[C@@H]21 | Weak | 2.4 | ~0.75 | 9.8 | 7.5 | – | – |
| c1ccc([C@H]2CN3CCCC[C@H]3c3ccccc32)cc1 | Weak | > 30 | > 30 | > 1000 | 13.7 | – | – |
| FC(F)(F)c1cccc([C@@H]2CN3CCCC3c3cc(Cl)ccc32)c1 (stereo partly drawn) | – | – | – | 168 | 32.6 | – | – |
| c1ccc([C@H]2CN3CC[C@H]3c3ccccc32)cc1 | – | ~2 | 1.25 | 81.6 | 6.3 | – | – |

| Compound | behavior (Mus musculus [1]) | ED50 (Mus musculus [2]) [mg/kg] | ED50 (Mus musculus [3]) [mg/kg] | Ki [4] [nM] | Ki [5] [nM] | inhibition [6] [%] | inhibition [7] [%] |
| --- | --- | --- | --- | --- | --- | --- | --- |
| O[C@]1(c2ccccc2)CN2CCC[C@H]2c2ccccc21 | Weak | 8.4 | 1.6 | 28.5 | 8.1 | – | – |
| CSc1ccccc1[C@@H]1CN2CCC[C@@H]2c2ccccc21 | – | ~0.6 | ~0.6 | – | – | – | – |
| Clc1cccc2c1[C@H](c1ccccc1)CN1CCC[C@H]21 | – | – | – | 25.3 | 11.6 | – | – |
| Br.COc1ccc([C@@H]2CN3CCC[C@H]3c3ccccc32)cc1 | Weak | ~50 | 3 | 119 | 27.6 | – | – |
| N#Cc1ccc([C@@H]2CN3CCC[C@@H]3c3ccccc32)cc1 | – | ~2 | ~2 | – | – | – | – |
| Br.COc1ccc([C@@H]2CN3CCC[C@@H]3c3ccccc32)cc1 | Weak | 0.27 | 0.03 | 5.2 | 0.79 | – | – |
| COc1ccc(NC(=O)Nc2ccc([C@@H]3CN4CCC[C@H]4c4ccccc43)cc2)cc1 | – | – | – | 8.8 | 15 | – | – |
| Fc1cccc(Cl)c1[C@@H]1CN2CCC[C@@H]2c2ccccc21 | – | > 3 | > 3 | 279 | 11.5 | – | – |
| Cc1ccccc1[C@@H]1CN2CCC[C@@H]2c2ccccc21 | – | ~1 | ~1 | 117 | 5.6 | – | – |
| Br.c1ccc2c(c1)[C@@H](C1CCCCC1)CN1CCC[C@@H]21 | Weak | 6.4 | 1.9 | 604 | 81 | – | – |
| FC(F)(F)c1ccc2c(c1)[C@H]1CCCN1C[C@H]2c1ccccc1 | – | – | – | 11.2 | 3.1 | – | – |
| CCn1cc(C(=O)O)c(=O)c2ccc(Cc3ccccc3)nc21 [AMFONELIC ACID] | – | – | – | 7.2 | 41.1 | – | – |
| Br.c1csc([C@H]2CN3CCC[C@H]3c3ccsc32)c1 | Weak | ~24 | ~30 | 39.8 | 14.6 | – | – |
| Clc1ccc([C@@H]2CN3CCC[C@H]3c3ccccc32)cc1Cl | Weak | ~41 | 8 | 30.8 | 16 | – | – |
| COc1cccc2c1[C@H](c1ccccc1)CN1CCC[C@H]21 | Weak | 10 | 1.2 | 12.3 | 11.5 | – | – |
| CCN1Cc2ccccc2C(c2ccccc2)C1 (stereo not drawn) | Weak | ~10 | ~10 | 36.4 | 5.6 | – | – |
| COc1ccc2c(c1)[C@H]1CCCN1C[C@H]2c1ccccc1 | – | – | – | 2.8 | 2.2 | – | – |
| Br.Brc1ccccc1[C@@H]1CN2CCC[C@@H]2c2ccccc21 | – | ~0.6 | ~1 | 26.5 | 1.5 | – | – |
| C[C@@]12CCCN1C[C@@H](c1ccc(Cl)cc1)c1ccccc12 | Weak | – | – | ~100 | ~100 | – | 21 |
| Br.O[C@@]1(c2ccccc2)CN2CCC[C@H]2c2ccccc21 | Weak | ~25 | 6.2 | 258 | 40.8 | – | – |
